Drawing on ChEMBL document CHEMBL3244181, “Synthesis and biological activity of cocaine analogues. 2. 6H-[2]Benzopyrano[4,3-c]pyridin-6-ones” (J Med Chem, 1979), this text covers IC50 and inhibition for five compounds.

Each structure is given as a SMILES string.

One may read the IC50 as the concentration at which inhibition is half-maximal. Low values mean inhibition by little substance, high ones a need for much substance. Usually inhibition stands for how much of the control response was suppressed.

Assay [1] is described as follows: Inhibition of [3H]norepinephrine reuptake at norepinephrine transporter in CD Charles River albino rat brain synaptosomes after 5 mins by scintillation counting analysis. It is filed as subcellular. In short, it runs like this: (§1)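 Synaptosomes were taken from the 0.8/1.2 M sucrose gradient interface and resuspended in Krebs Ringer phosphate with pargyline (1.6 mg/100 mL) and glucose (237 mg/100 mL). They were incubated with unlabelled norepinephrine and [3H]norepinephrine for 5 min at 30 °C, quenched with cold buffer, and pelleted at 10000g. Pellet counts, minus post-incubation tracer blanks, gave % inhibition as (control − sample)/control cpm.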

For assay [2], the species on record is Rattus norvegicus. Nature of the assay: Inhibition of [3H]norepinephrine reuptake at norepinephrine transporter in CD Charles River albino rat brain synaptosomes at 10^-5 M after 5 mins by scintillation counting analysis. It is filed as subcellular. In a few lines: as §1
In assay [3] the target is Sodium-dependent serotonin transporter (Homo sapiens) (UniProt P31645). Nature of the assay: Inhibition of serotonin reuptake at SERT (unknown origin) at 10^-5 M.
Assay [4] has as its target Sodium-dependent dopamine transporter (Homo sapiens) (UniProt Q01959). Nature of the assay: Inhibition of dopamine reuptake at DAT (unknown origin) at 10^-5 M.
Assay [5] is filed under the species Rattus norvegicus. Nature of the assay: Inhibition of [3H]norepinephrine reuptake at norepinephrine transporter in rat brain at 10^-5 M by scintillation counting analysis. Type of assay: tissue-based.

Sodium-dependent dopamine transporter (Homo sapiens), sequence (Q01959 whole entry): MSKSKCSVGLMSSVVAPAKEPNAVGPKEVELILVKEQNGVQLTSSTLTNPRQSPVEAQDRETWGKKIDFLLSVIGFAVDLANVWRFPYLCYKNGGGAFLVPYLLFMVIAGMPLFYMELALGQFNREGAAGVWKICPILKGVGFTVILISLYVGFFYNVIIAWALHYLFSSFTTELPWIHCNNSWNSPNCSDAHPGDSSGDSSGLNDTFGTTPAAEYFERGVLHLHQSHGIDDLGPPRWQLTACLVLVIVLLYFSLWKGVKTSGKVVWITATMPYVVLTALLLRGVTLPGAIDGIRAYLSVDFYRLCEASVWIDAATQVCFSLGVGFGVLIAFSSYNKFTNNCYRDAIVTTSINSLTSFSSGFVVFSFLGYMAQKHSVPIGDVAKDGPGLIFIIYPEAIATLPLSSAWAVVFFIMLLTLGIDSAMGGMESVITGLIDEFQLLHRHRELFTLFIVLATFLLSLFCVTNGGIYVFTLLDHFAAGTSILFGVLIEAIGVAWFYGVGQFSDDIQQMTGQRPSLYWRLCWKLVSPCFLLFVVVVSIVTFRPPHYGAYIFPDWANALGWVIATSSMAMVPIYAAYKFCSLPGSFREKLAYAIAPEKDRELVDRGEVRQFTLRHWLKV
Sodium-dependent serotonin transporter (Homo sapiens), sequence (P31645 whole entry, looked up): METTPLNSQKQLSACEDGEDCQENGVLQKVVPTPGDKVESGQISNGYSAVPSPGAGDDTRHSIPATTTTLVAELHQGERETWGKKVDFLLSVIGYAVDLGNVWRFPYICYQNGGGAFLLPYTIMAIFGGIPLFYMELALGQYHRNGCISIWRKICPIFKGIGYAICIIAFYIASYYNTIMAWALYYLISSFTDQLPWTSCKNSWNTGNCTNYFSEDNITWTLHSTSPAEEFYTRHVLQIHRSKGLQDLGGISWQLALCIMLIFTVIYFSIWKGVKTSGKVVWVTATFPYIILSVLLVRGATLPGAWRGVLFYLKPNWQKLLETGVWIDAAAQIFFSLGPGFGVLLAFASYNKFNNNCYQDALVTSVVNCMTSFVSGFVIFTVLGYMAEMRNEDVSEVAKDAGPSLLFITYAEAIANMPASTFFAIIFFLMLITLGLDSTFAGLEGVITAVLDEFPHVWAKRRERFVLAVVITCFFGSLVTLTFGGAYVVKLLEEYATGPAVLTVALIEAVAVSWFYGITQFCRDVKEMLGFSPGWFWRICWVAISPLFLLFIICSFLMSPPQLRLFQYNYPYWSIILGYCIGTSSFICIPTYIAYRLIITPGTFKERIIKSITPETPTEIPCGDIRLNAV

Regarding `CN1[C@@H]2CC[C@H]1C[C@H](OC(=O)c1ccccc1)C2`, in assay [1], the IC50 stood at 5.6 µM.
Still for that read-out and setting: the figure for `CN1CCc2oc(=O)c3ccccc3c2C1` is 320 µM.
`CN1CC[C@H]2OC(=O)c3ccccc3[C@H]2C1` (relative stereo): the IC50 in assay [1] is 650 µM. In assay [2], this compound returned an inhibition of 0%.
`CN1CC[C@H]2OC(=O)c3ccccc3[C@@H]2C1` (relative stereo) yielded an IC50 in assay [1] of 320 µM. Besides, the inhibition in assay [2] came out at 36%; in assay [3], 0%; in assay [4], 3%; in assay [5], 11%.
As for `COC(=O)[C@H]1[C@@H](OC(=O)c2ccccc2)C[C@@H]2CC[C@H]1N2C` [COCAINE], half-maximal inhibition in assay [1] (IC50) required 0.575 µM. This lies in the sub-micromolar range.
